Experiments:
liver tissue slices [1] = test: Formation of hydroxylated PCB 136 metabolites in liver tissue slices; format: in vitro ADME, Sprague-Dawley rats; details: for Metabolite formation, slices / Metabolite formation, medium: 2 h; for Metabolite as percent of ΣOH-PCB: slices plus medium
liver tissue slices [2] = test: Enantioselective analysis; format: in vitro ADME, Sprague-Dawley rats; details: for Enantiomeric enrichment: liver slices from PB- and DEX-treated male and female rats incubated with racemic PCB 136
How it was run: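 Liver slices from PB- or DEX-pretreated rats, two per vial in 2 mL K-H buffer, were incubated with racemic test compound (final 5 μM, from DMSO) for 2 h at 37 °C under 5% CO2/95% air in a dynamic system. Triplicate incubations were run per animal. Hydroxylated metabolites were methylated; atropisomers were separated on Chirasil-Dex (5-OH) or Cyclosil-B (4-OH) columns. EF = Area E(2)/(Area E(1) + Area E(2)).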

ryanodine receptor (RyR) = details: enantioselective; ref Pessah et al., 2009; cited from earlier work
[3] = Effect of inducer treatment on body and liver weights of rats; format: in vivo, Sprague-Dawley rats; details: i.p. inducer treatment
liver tissue slices [4] = test: Liver slice viability; format: cell-based, Sprague-Dawley rats; details: 2 h
How it was run: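 Liver slices came from adult rats, either naive or pretreated with PB or DEX, taken 24 h after the last dose into cold Krebs-Henseleit buffer, pH 7.5. Two slices per vial in 2 mL buffer received test compound (final 5 μM) or DMSO, 2 h, 37 °C, 5 % CO2/95 % air. LDH in medium and homogenate gave % release = A1×D1/(A1×D1+A2×D2); viable was <30 %.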

CYP1A2 = test: Hepatic P450 transcript levels; format: in vivo, Sprague-Dawley rats
[5] = test system: hippocampal slice cultures; test: LDH release in hippocampal slice cultures; format: cell-based, Sprague Dawley rats (PND4 pups); details: ethanol 200 mM, 14 d exposure
How it was run: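 Hippocampi from PND4 pups of timed-pregnant Sprague Dawley rats were cultured as slices. From 5 DIV, racemic test compound or vehicle (0.1 % DMSO) was added to 1 mL medium, renewed every 2 days for 14 days. LDH release was measured with a membrane-integrity fluorescence kit. Mean ± SEM, n = 2 wells per group.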

[6] = test system: hippocampal slice cultures; test: Propidium iodide; format: cell-based, Sprague Dawley rats (PND4 pups); details: glutamate 20 mM, positive control, 3 d exposure
[7] = DEX-treated female rats, PCB 136 5 μM (10 nmol)
[8] = DEX-treated female rats, PCB 136 5 μM
[9] = DEX-treated male rats, PCB 136 5 μM (10 nmol)
[10] = DEX-treated male rats, PCB 136 5 μM
[11] = PB-treated female rats, PCB 136 5 μM (10 nmol)
[12] = PB-treated female rats, PCB 136 5 μM
[13] = PB-treated male rats, PCB 136 5 μM (10 nmol)
[14] = PB-treated male rats, PCB 136 5 μM (10 nmol), ND, not detected
[15] = PB-treated male rats, PCB 136 5 μM
[16] = naïve control (CTL) female rats, PCB 136 5 μM (10 nmol), ND, not detected
[17] = naïve control (CTL) female rats, PCB 136 5 μM, ND, not detected
[18] = naïve control (CTL) female rats
[19] = naïve control (CTL) male rats, PCB 136 5 μM (10 nmol), ND, not detected
[20] = naïve control (CTL) male rats, PCB 136 5 μM, ND, not detected

Oc1c(O)c(Cl)c(-c2c(Cl)ccc(Cl)c2Cl)c(Cl)c1Cl [4,5-diOH-PCB 136, 2,2′,3,3′,6,6′-hexachlorobiphenyl-4,5-diol]
Metabolite formation, slices (liver tissue slices [1]; [7]): 3 ± 1 pmol | Metabolite formation, slices (liver tissue slices [1]; [8]): 0.1 ± 0.0 ng/mg protein | Metabolite as percent of ΣOH-PCB (liver tissue slices [1]; DEX-treated female rats): 1.3 ± 0.3% | Metabolite formation, slices (liver tissue slices [1]; [9]): 6 ± 2 pmol | Metabolite formation, slices (liver tissue slices [1]; [10]): 0.1 ± 0.0 ng/mg protein | Metabolite as percent of ΣOH-PCB (liver tissue slices [1]; DEX-treated male rats): 0.9 ± 0.3% | Metabolite formation, slices (liver tissue slices [1]; [11]): 6 ± 3 pmol | Metabolite formation, slices (liver tissue slices [1]; [12]): 0.1 ± 0.1 ng/mg protein | Metabolite as percent of ΣOH-PCB (liver tissue slices [1]; PB-treated female rats): 1.0 ± 0.4% | Metabolite formation, slices (liver tissue slices [1]; [13]): 32 ± 15 pmol | Metabolite formation, medium (liver tissue slices [1]; [14]): 24 ± 34 pmol | Metabolite formation, slices (liver tissue slices [1]; [15]): 0.6 ± 0.3 ng/mg protein | Metabolite as percent of ΣOH-PCB (liver tissue slices [1]; PB-treated male rats): 5.6 ± 3.6% | Metabolite level in tissue slices (liver tissue slices [1]; tissue slices from CTL rats): below the detection limit

Oc1cc(Cl)c(-c2c(Cl)ccc(Cl)c2Cl)c(Cl)c1Cl [4-OH-PCB 136, 2,2′,3,3′,6,6′-hexachlorobiphenyl-4-ol]
Metabolite formation, slices (liver tissue slices [1]; [7]): 24 ± 19 pmol | Metabolite formation, slices (liver tissue slices [1]; [8]): 0.5 ± 0.3 ng/mg protein | Metabolite as percent of ΣOH-PCB (liver tissue slices [1]; DEX-treated female rats): 7.7 ± 3.5% | Metabolite formation, slices (liver tissue slices [1]; [9]): 26 ± 5 pmol | Metabolite formation, slices (liver tissue slices [1]; [10]): 0.4 ± 0.1 ng/mg protein | Metabolite as percent of ΣOH-PCB (liver tissue slices [1]; DEX-treated male rats): 4.3 ± 0.7% | Metabolite formation, slices (liver tissue slices [1]; [11]): 30 ± 4 pmol | Metabolite formation, slices (liver tissue slices [1]; [12]): 0.7 ± 0.0 ng/mg protein | Metabolite as percent of ΣOH-PCB (liver tissue slices [1]; PB-treated female rats): 5.8 ± 1.0% | Metabolite formation, slices (liver tissue slices [1]; [13]): 15 ± 5 pmol | Metabolite formation, slices (liver tissue slices [1]; [15]): 0.3 ± 0.1 ng/mg protein | Metabolite as percent of ΣOH-PCB (liver tissue slices [1]; PB-treated male rats): 1.5 ± 0.2% | 4-OH-PCB 136 levels relative to 5-OH-PCB 136 levels (times higher) (liver tissue slices [1]; liver slices from female CTL rats): approximately 3 times | Metabolite formation, slices (liver tissue slices [1]; [16]): 33 ± 4 pmol | Metabolite formation, slices (liver tissue slices [1]; [17]): 0.7 ± 0.1 ng/mg protein | Metabolite as percent of ΣOH-PCB (liver tissue slices [1]; [18]): 75 ± 16% | Metabolite formation, slices (liver tissue slices [1]; [19]): 60 ± 30 pmol | Metabolite formation, slices (liver tissue slices [1]; [20]): 1.0 ± 0.5 ng/mg protein | Metabolite as percent of ΣOH-PCB (liver tissue slices [1]; naïve control (CTL) male rats): 57 ± 5%

Oc1cc(Cl)c(Cl)c(-c2c(Cl)ccc(Cl)c2Cl)c1Cl [5-OH-PCB 136, 2,2′,3,3′,6,6′-hexachlorobiphenyl-5-ol]
Metabolite formation, slices (liver tissue slices [1]; [7]): 240 ± 110 pmol | Metabolite formation, slices (liver tissue slices [1]; [8]): 4.9 ± 1.1 ng/mg protein | Metabolite as percent of ΣOH-PCB (liver tissue slices [1]; DEX-treated female rats): 91 ± 4% | Metabolite formation, slices (liver tissue slices [1]; [9]): 495 ± 95 pmol | Metabolite formation, medium (liver tissue slices [1]; DEX-treated male rats, PCB 136 5 μM (10 nmol), ND, not detected): 80 ± 37 pmol | Metabolite formation, slices (liver tissue slices [1]; [10]): 7.7 ± 1.2 ng/mg protein | Metabolite as percent of ΣOH-PCB (liver tissue slices [1]; DEX-treated male rats): 95 ± 1% | Metabolite formation, slices (liver tissue slices [1]; [11]): 490 ± 100 pmol | Metabolite formation, slices (liver tissue slices [1]; [12]): 11 ± 1.3 ng/mg protein | Metabolite as percent of ΣOH-PCB (liver tissue slices [1]; PB-treated female rats): 93 ± 1% | Metabolite formation, slices (liver tissue slices [1]; [13]): 900 ± 220 pmol | Metabolite formation, medium (liver tissue slices [1]; [14]): 115 ± 22 pmol | Metabolite formation, slices (liver tissue slices [1]; [15]): 16.0 ± 2.0 ng/mg protein | Metabolite as percent of ΣOH-PCB (liver tissue slices [1]; PB-treated male rats): 93 ± 4% | Metabolite formation, slices (liver tissue slices [1]; [16]): 12 ± 10 pmol | Metabolite formation, slices (liver tissue slices [1]; [17]): 0.3 ± 0.2 ng/mg protein | Metabolite as percent of ΣOH-PCB (liver tissue slices [1]; [18]): 25 ± 16% | Metabolite formation, slices (liver tissue slices [1]; [19]): 50 ± 10 pmol | Metabolite formation, slices (liver tissue slices [1]; [20]): 0.7 ± 0.2 ng/mg protein | Metabolite as percent of ΣOH-PCB (liver tissue slices [1]; naïve control (CTL) male rats): 43 ± 5% | Enantiomeric fraction (EF) (liver tissue slices [2]; liver slices from PB- and DEX-treated male and female rats, racemic PCB 136 5 μM, 2 h, EF = Area E(2)/(Area E(1) + Area E(2)), range over groups): 0.69–0.74

Clc1ccc(Cl)c(-c2c(Cl)ccc(Cl)c2Cl)c1Cl [(−)-PCB 136]
Enantiomeric enrichment (liver tissue slices [2]): slightly enriched | Sensitization of RyR (ryanodine receptor (RyR)): active

C[C@@H]1C[C@H]2[C@@H]3CCC4=CC(=O)C=C[C@]4(C)[C@@]3(F)[C@@H](O)C[C@]2(C)[C@@]1(O)C(=O)CO [Dexamethasone (DEX), dexamethasone]
Liver weight ([3]; female rats): 12.1 ± 0.2 g | Percent change in body weight ([3]; female rats): −12.0 ± 4.4 % | Liver weight ([3]; male rats): 16.8 ± 0.6 g | Percent change in body weight ([3]; male rats): −17.0 ± 0.7 % | LDH release (liver tissue slices [4]; liver tissue slices from DEX pretreated female rats): 19.6 ± 10.4% | LDH release (liver tissue slices [4]; liver tissue slices from DEX pretreated male rats): 10.4 ± 3.6% | CYP1A2 transcript level vs CTL (CYP1A2; liver slices from female rats): not significantly changed | CYP1A2 transcript level vs CTL (CYP1A2; liver slices from male rats): not changed

Oc1cc(Cl)c(-c2c(Cl)ccc(Cl)c2Cl)c(Cl)c1Cl [E(1)-4-OH-PCB]
Enantiomeric enrichment (liver tissue slices [2]): enriched

Oc1cc(Cl)c(Cl)c(-c2c(Cl)ccc(Cl)c2Cl)c1Cl [E(2)-5-OH-PCB]
Enantiomeric enrichment (liver tissue slices [2]): enriched to a similar extent

CCO [ethanol, reference compound]
LDH release relative to vehicle controls [5]: significantly increased LDH release

N[C@@H](CCC(=O)O)C(=O)O [glutamate, reference compound]
PI uptake [6]: significantly increased PI uptake

Source: publication PMC3878182 (Xenobiotica; the fate of foreign compounds in biological …, 2013)
